Laboratory results: ChEMBL document CHEMBL1123247, “Nucleoside conjugates. 7. Synthesis and antitumor activity of 1-beta-D-arabinofuranosylcytosine conjugates of ether lipids” (J Med Chem, 1986)
Where “and” joins values, the source holds several entries; their conditions need not be identical. Equal entries are not always repeated.

Assays:
L1210 [1] = test: Antitumor activity was determined against the ip implanted L1210 leukemia in mice by range in survival days at 131 and 258 mg/kg (treatment of 1qd schedule) dosage; Range is 8-9; assay type: functional, Mus musculus; conditions: route intraperitoneal
Outline: (§1)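 DBA/2J mice, 23-28 g, in groups of 6, were inoculated ip with 1×10^6 L1210 cells on day 0. Dosing was ip starting 24 h later on the stated daily schedules. Conjugates were given as sonicated solutions and reference prodrugs as suspensions in 0.9% NaCl with 0.5% Tween-80. Mice were observed daily until death or 45 days. Median survival T/C was calculated from survivors per NCI protocols.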

L1210 [2] = test: Antitumor activity was determined against the ip implanted L1210 leukemia in mice by percent increase in life span at 131 and 258 mg/kg (treatment of 1qd schedule) dosage; assay type: functional, Mus musculus; conditions: route intraperitoneal
Outline: (§2)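 DBA/2J mice in groups of 6 (wt 23-28 g) were inoculated ip with 1×10^6 L1210 cells on day 0. Dosing was ip from 24 h, in 0.9% NaCl with 0.5% Tween-80 (conjugates sonicated), across a range of doses. Mice were observed daily until death or 45 days. Median T/C was computed from survivors per NCI protocols, and ILS = (T/C − 1)×100.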

L1210 [3] = test: Antitumor activity was determined against the ip implanted L1210 leukemia in mice by percent increase in life span at 26 and 51 mg/kg (treatment of 1-5qd schedule) dosage; assay type: functional, Mus musculus; conditions: route intraperitoneal; outline: as §2
L1210 [4] = test: Antitumor activity was determined against the ip implanted L1210 leukemia in mice by median survival time at 26 and 51 mg/kg (treatment of 1-5qd schedule) dosage; 11.0/8.0; conditions: route intraperitoneal
L1210 [5] = test: Antitumor activity was determined against the ip implanted L1210 leukemia in mice by 45-day survivors in mice at 131 and 258 mg/kg (treatment of 1qd schedule) dosage; assay type: functional, Mus musculus; conditions: route intraperitoneal; outline: as §2
L1210 [6] = test: Antitumor activity was determined against the ip implanted L1210 leukemia in mice by change in […] at 131 and 258 mg/kg (treatment of 1qd schedule) dosage; assay type: functional, Mus musculus; conditions: route intraperitoneal
Outline: (§3)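 DBA/2J mice, 6 per group (wt 23-28 g), inoculated ip with 1×10^6 L1210 cells on day 0. Treatment was given ip in 0.9% NaCl with 0.5% Tween-80, starting 24 h later. Weight change was taken on day 8. Mice were observed daily until death or 45 days. Median survival T/C and %ILS = (T/C − 1) × 100 came from survivors per NCI protocols, and 45-day survivors were counted.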

L1210 [7] = test: Antitumor activity against the ip implanted L1210 leukemia in mice expressed as optimal dose (1-5qd treatment schedule) required to produce greatest increase in life span was determined; assay type: functional, Mus musculus
Outline: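 DBA/2J mice, groups of 6 (23-28 g), were inoculated ip with 1 × 10^6 L1210 cells on day 0. Dosing was ip from 24 h, in 0.9% NaCl with 0.5% Tween-80 (sonicated solution or suspension). Mice were observed daily until death or day 45. Median survival T/C followed NCI protocols, and ILS = (T/C − 1) × 100. Active range means doses giving ILS ≥25%; optimal dose means greatest ILS.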

L1210 [8] = test: Antitumor activity was determined against the ip implanted L1210 leukemia in mice by median survival time at 131 adn 258 mg/kg (treatment of 1qd schedule) dosage; 8.0/8.0; conditions: route intraperitoneal
L1210 [9] = test: Antitumor activity was determined against the ip implanted L1210 leukemia in mice by 45-day survivors in mice at 26 and 51 mg/kg (treatment of 1-5qd schedule) dosage; assay type: functional, Mus musculus; conditions: route intraperitoneal; outline: as §2
L1210 [10] = test: Antitumor activity was determined against the ip implanted L1210 leukemia in mice by change in […] at 26 and 51 mg/kg (treatment of 1-5qd schedule) dosage; assay type: functional, Mus musculus; conditions: route intraperitoneal; outline: as §3
L1210 [11] = test: Antitumor activity was determined against the ip implanted L1210 leukemia in mice by range in survival days at 26 and 51 mg/kg (treatment of 1-5qd schedule) dosage; Range is 11-12; assay type: functional, Mus musculus; conditions: route intraperitoneal; outline: as §1
P388 [12] = test: Antitumor activity was determined against the ip implanted P388 leukemia in mice by 45-day survivors in mice at 133 mg/kg (treatment of 1,5,9qd schedule) dosage; assay type: functional, Mus musculus; conditions: route intraperitoneal
Outline: (§4)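 DBA/2J mice, 23-33 g, in groups of 6, were inoculated ip with 1×10^6 P388 cells on day 0. Dosing was ip from 24 h on the stated schedules, in 0.9% NaCl with 0.5% Tween-80 (sonicated solution or suspension). Survival was followed daily until death or 45 days. Median T/C was calculated from survivors per NCI protocols, with ILS = (T/C − 1) × 100.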

P388 [13] = test: Antitumor activity against the ip implanted P388 leukemia in mice expressed as optimal dose (1-5qd treatment schedule) required to produce greatest increase in life span was determined; assay type: functional, Mus musculus; design: unit: mg/kg
Outline: (§5)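 P388 leukemia: 1 × 10^6 cells were given ip on day 0 to DBA/2J mice, groups of 6 (23-33 g). Treatment was ip from 24 h after inoculation, vehicle 0.9% NaCl with 0.5% Tween-80. Mice were observed daily until death or 45 days. Median survival T/C was calculated from survivors per NCI protocols, and ILS = (T/C − 1) × 100. Active range means doses giving ILS ≥25%; optimal dose means greatest ILS.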

P388 [14] = test: Antitumor activity was determined against the ip implanted P388 leukemia in mice by percent increase in life span at 300 mg/kg (1 qd treatment schedule) dosage; assay type: functional, Mus musculus; conditions: route intraperitoneal; outline: as §4
P388 [15] = test: Antitumor activity against ip implanted P388 leukemia in mice expressed as active dose range (1,5,9qd treatment schedule) required to produce increase in life span by >25% was determined; Range is 100-167; assay type: functional, Mus musculus; outline: as §5
P388 [16] = test: Antitumor activity against ip implanted P388 leukemia in mice expressed as active dose range (1-5qd treatment schedule) required to produce increase in life span by >25% was determined; Range is 40-80; assay type: functional, Mus musculus; outline: as §5
P388 [17] = test: Antitumor activity was determined against the ip implanted P388 leukemia in mice by range in survival days at 300 mg/kg (1 qd treatment schedule) dosage; Range is 39->45; assay type: functional, Mus musculus; conditions: route intraperitoneal
P388 [18] = test: Antitumor activity was determined against the ip implanted P388 leukemia in mice by change in […] at 300 mg/kg (1 qd treatment schedule) dosage; assay type: functional, Mus musculus; conditions: route intraperitoneal
Outline: (§6)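 P388 leukemia, 1×10^6 cells implanted ip on day 0 into DBA/2J mice, groups of 6 (wt 23-33 g). Dosing ip started 24 h post-inoculation, vehicle 0.9% NaCl containing 0.5% Tween-80. Animals were observed daily until death or 45 days. Outputs were weight change, median survival T/C from survivors per NCI protocols, and %ILS = (T/C − 1) × 100.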

P388 [19] = test: Antitumor activity was determined against the ip implanted P388 leukemia in mice by percent increase in life span at 133 mg/kg (treatment of 1,5,9qd schedule) dosage; assay type: functional, Mus musculus; conditions: route intraperitoneal; outline: as §4
P388 [20] = test: Antitumor activity was determined against the ip implanted P388 leukemia in mice by percent median survival rate (treated/control) at 133 mg/kg (treatment of 1,5,9qd schedule) dosage; >45.0/11.5; assay type: functional, Mus musculus; conditions: route intraperitoneal
P388 [21] = test: Antitumor activity was determined against the ip implanted P388 leukemia in mice by change in […] at 60 mg/kg (1-5qd treatment schedule) dosage; assay type: functional, Mus musculus; conditions: route intraperitoneal; outline: as §6
P388 [22] = test: Antitumor activity was determined against the ip implanted P388 leukemia in mice by 45-day survivors in mice at 60 mg/kg (1-5qd treatment schedule) dosage; assay type: functional, Mus musculus; conditions: route intraperitoneal; outline: as §4
P388 [23] = test: Antitumor activity was determined against the ip implanted P388 leukemia in mice by percent median survival rate (treated/control) at 60 mg/kg (1-5qd treatment schedule) dosage; >45.0/11.5; assay type: functional, Mus musculus; conditions: route intraperitoneal
P388 [24] = test: Antitumor activity was determined against the ip implanted P388 leukemia in mice by 45-day survivors in mice at 300 mg/kg (1 qd treatment schedule) dosage; assay type: functional, Mus musculus; conditions: route intraperitoneal; outline: as §4
P388 [25] = test: Antitumor activity was determined against the ip implanted P388 leukemia in mice by percent median survival rate (treated/control) at 300 mg/kg (1 qd treatment schedule) dosage; >45.0/11.0; assay type: functional, Mus musculus; conditions: route intraperitoneal
P388 [26] = test: Antitumor activity against ip implanted P388 leukemia in mice expressed as active dose range (1 qd treatment schedule) required to produce increase in life span by >25% was determined; Range is 200-400; assay type: functional, Mus musculus; outline: as §5
P388 [27] = test: Antitumor activity against the ip implanted P388 leukemia in mice expressed as optimal dose (1 qd treatment schedule) required to produce greatest increase in life span was determined; assay type: functional, Mus musculus; outline: as §5
P388 [28] = test: Antitumor activity was determined against the ip implanted P388 leukemia in mice by change in […] at 133 mg/kg (treatment of 1,5,9qd schedule) dosage; assay type: functional, Mus musculus; conditions: route intraperitoneal; outline: as §6
P388 [29] = test: Antitumor activity against the ip implanted P388 leukemia in mice expressed as optimal dose (1,5,9qd treatment schedule) required to produce greatest increase in life span was determined; assay type: functional, Mus musculus; design: unit: mg/kg; outline: as §5
P388 [30] = test: Antitumor activity was determined against the ip implanted P388 leukemia in mice by percent increase in life span at 60 mg/kg (1-5qd treatment schedule) dosage; assay type: functional, Mus musculus; conditions: route intraperitoneal; outline: as §4

**Q.** How did the Range (L1210 [1]) turn out when CCCCCCCCCCCCCCCCOCC(COP(=O)(O)O)OC(=O)CCCCCCCCCCCCCCC.Nc1ccn([C@@H]2O[C@H](COP(=O)(O)O)[C@@H](O)[C@@H]2O)c(=O)n1 (racemic) was run?
**A.** 8

**Q.** And the ILS (L1210 [2])?
**A.** 0

**Q.** What about the ILS (L1210 [3]) of the same compound?
**A.** 38

**Q.** And the median survival time (L1210 [4])?
**A.** 11 days

**Q.** What about the Survivors (L1210 [5]) of the same compound?
**A.** 0

**Q.** What about the Weight change (L1210 [6]) of the same compound?
**A.** -0.8 g mouse-1

**Q.** And the Optimal dose (L1210 [7])?
**A.** 26 mg and 51 mg

**Q.** And the median survival time (L1210 [8])?
**A.** 8 days

**Q.** And the Survivors (L1210 [9])?
**A.** 0

**Q.** And the Weight change (L1210 [10])?
**A.** 1.1 g mouse-1

**Q.** What about the Range (L1210 [11]) of the same compound?
**A.** 11

**Q.** What does the source list for CCCCCCCCCCCCCCCC(=O)OCC(COP(=O)(O)OP(=O)(O)OC[C@H]1O[C@@H](n2ccc(N)nc2=O)[C@@H](O)[C@@H]1O)OC(=O)CCCCCCCCCCCCCCC (mixture of isomers)?
**A.** Survivors (P388 [12]): 6; Optimal dose (P388 [13]): 60 mg; ILS (P388 [14]): >309; Active dose range (P388 [15]): 100 mg/kg/day; Active dose range (P388 [16]): 40 mg/kg/day; Range (P388 [17]): 39; Weight change (P388 [18]): -1.7 g mouse-1; ILS (P388 [19]): >291; T/C (P388 [20]): >45%; Weight change (P388 [21]): -3.27 g mouse-1; Survivors (P388 [22]): 6; T/C (P388 [23]): >45%; Survivors (P388 [24]): 4; T/C (P388 [25]): >45%; Active dose range (P388 [26]): 200 mg/kg/day; Optimal dose (P388 [27]): 300 mg/kg/day; Weight change (P388 [28]): 0.37 g mouse-1; Optimal dose (P388 [29]): 133 mg; ILS (P388 [30]): >291
